# Assays:
# Rattus norvegicus [1] = experiment: Biodistribution of I-125 labeled compound in rat lungs, 1 hr after intravenous injection. value expressed in average % dose per organ; value may range from 11.5 to 26.1; type: ADME, organism-based, Lung; details: in vivo
# Rattus norvegicus [2] = experiment: Biodistribution of I-125 labeled compound in rat blood, 1 hr after intravenous injection. value expressed in average % dose per organ; value may range from 0.99 to 1.37; type: ADME, organism-based; details: in vivo
# Rattus norvegicus [3] = experiment: Biodistribution of I-125 labeled compound in rat brain to blood ratio, 2 min after intravenous injection. value expressed in % dose per gram ratio; type: ADME, organism-based
# In short: (§1)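 Rats given I-125 diamine iv; tissue activity at 2 min or 1 h compared with diluted injected-dose aliquots. % dose per gram approximated as % dose per organ divided by mean organ weight (brain 1.65 g; blood 18 g). Ratio taken from the per-gram values.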
# Rattus norvegicus [4] = experiment: Biodistribution of I-125 labeled compound in rat heart, 2 min after intravenous injection. value expressed in average % dose per organ; value may range from 2.20 to 3.07; type: ADME, organism-based; details: in vivo
# Rattus norvegicus [5] = experiment: Biodistribution of I-125 labeled compound in rat brain, 1 hr after intravenous injection. value expressed in average % dose per organ; value may range from 1.51 to 2.17; type: ADME, organism-based; details: in vivo
# Rattus norvegicus [6] = experiment: Biodistribution of I-125 labeled compound in rat brain, 2 min after intravenous injection. value expressed in average % dose per organ; value may range from 1.45 to 1.89; type: ADME, organism-based; details: in vivo
# Rattus norvegicus [7] = experiment: Biodistribution of I-125 labeled compound in rat blood, 2 min after intravenous injection. value expressed in average % dose per organ; value may range from 2.74 to 5.33; type: ADME, organism-based; details: in vivo
# Rattus norvegicus [8] = experiment: Biodistribution of I-125 labeled compound in rat liver, 1 hr after intravenous injection. value expressed in average % dose per organ; value may range from 7.32 to 10.1; type: ADME, organism-based; details: in vivo
# Rattus norvegicus [9] = experiment: Biodistribution of I-125 labeled compound in rat liver, 2 min after intravenous injection. value expressed in average % dose per organ; value may range from 6.36 to 14.2; type: ADME, organism-based; details: in vivo
# Rattus norvegicus [10] = experiment: Biodistribution of I-125 labeled compound in rat thyroid, 2 min after intravenous injection. value expressed in average % dose per organ; value may range from 0.15 to 0.25; type: ADME, organism-based, Thyroid gland; details: in vivo
# Rattus norvegicus [11] = experiment: Biodistribution of I-125 labeled compound in rat heart, 1 hr after intravenous injection. value expressed in average % dose per organ; value may range from 1.12 to 1.86; type: ADME, organism-based; details: in vivo
# Rattus norvegicus [12] = species on record: Rattus norvegicus; experiment: Distribution coefficient at pH 7.0 in rat; type: ADME, organism-based
# In short: (§2)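 Octanol/buffer partition: I-125 labeled diamine mixed with 3 g each of 1-octanol and 0.1 M phosphate buffer at pH 7.0 or 7.4, vortexed 3× 1 min, centrifuged 5 min. Two 0.5 g samples of each layer counted. Value is cpm/g octanol over cpm/g buffer, usually repeated three times.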
# Rattus norvegicus [13] = species on record: Rattus norvegicus; experiment: Distribution coefficient at pH 7.4 in rat; type: ADME, organism-based; in short: as §2
# Rattus norvegicus [14] = experiment: Biodistribution of I-125 labeled compound in rat thyroid, 1 hr after intravenous injection. value expressed in average % dose per organ; value may range from 0.16 to 0.26; type: ADME, organism-based, Thyroid gland; details: in vivo
# [15] = The protein binding ability of compound was expressed in Percent free; type: ADME; details: read-out: % free
# In short: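 Binding to pooled human serum was measured by equilibrium dialysis. 0.4 mL serum and 0.4 mL 0.15 M phosphate buffer, pH 7.4, were separated by a membrane, and 0.025 μCi radiolabeled diamine was added on the buffer side. Cells were rotated at 37 °C for 18 h, and aliquots from both sides were weighed and counted. % free = buffer/serum radioactivity concentration ratio × 100. The membrane was also counted.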
# Rattus norvegicus [16] = experiment: Biodistribution of I-125 labeled compound in rat lungs, 2 min after intravenous injection. value expressed in average % dose per organ; value may range from 24.6 to 42.2; type: ADME, organism-based, Lung; details: in vivo
# Rattus norvegicus [17] = experiment: Biodistribution of I-125 labeled compound in rat muscle, 1 hr after intravenous injection. value expressed in average % dose per organ; value may range from 11.3 to 17.1; type: ADME, organism-based, Muscle tissue; details: in vivo
# Rattus norvegicus [18] = experiment: Biodistribution of I-125 labeled compound in rat muscle, 2 min after intravenous injection. value expressed in average % dose per organ; value may range from 4.59 to 12.0; type: ADME, organism-based, Muscle tissue; details: in vivo
# Rattus norvegicus [19] = experiment: Biodistribution of I-125 labeled compound in rat brain to blood ratio, 1 hr after intravenous injection. value expressed in % dose per gram ratio; type: ADME, organism-based; in short: as §1
# Rattus norvegicus [20] = experiment: Biodistribution of I-125 labeled compound in rat blood, 1 hr after intravenous injection. value expressed in average % dose per organ; value may range from 1.64 to 1.91; type: ADME, organism-based; details: in vivo
# Rattus norvegicus [21] = experiment: Biodistribution of I-125 labeled compound in rat blood, 2 min after intravenous injection. value expressed in average % dose per organ; value may range from 3.95 to 6.09; type: ADME, organism-based; details: in vivo
# Rattus norvegicus [22] = experiment: Biodistribution of I-125 labeled compound in rat heart, 2 min after intravenous injection. value expressed in average % dose per organ; value may range from 2.13 to 2.96; type: ADME, organism-based; details: in vivo
# Rattus norvegicus [23] = experiment: Biodistribution of I-125 labeled compound in rat liver, 1 hr after intravenous injection. value expressed in average % dose per organ; value may range from 11.0 to 13.4; type: ADME, organism-based; details: in vivo
# Rattus norvegicus [24] = experiment: Biodistribution of I-125 labeled compound in rat brain, 1 hr after intravenous injection. value expressed in average % dose per organ; value may range from 0.95 to 1.00; type: ADME, organism-based; details: in vivo
# Rattus norvegicus [25] = experiment: Biodistribution of I-125 labeled compound in rat liver, 2 min after intravenous injection. value expressed in average % dose per organ; value may range from 12.3 to 15.0; type: ADME, organism-based; details: in vivo
# Rattus norvegicus [26] = experiment: Biodistribution of I-125 labeled compound in rat thyroid, 1 hr after intravenous injection. value expressed in average% dose per organ; value may range from 0.19 to 0.25; type: ADME, organism-based, Thyroid gland; details: in vivo
# Rattus norvegicus [27] = experiment: Biodistribution of I-125 labeled compound in rat thyroid, 2 min after intravenous injection. value expressed in average % dose per organ; value may range from 0.13 to 0.19; type: ADME, organism-based, Thyroid gland; details: in vivo
# Rattus norvegicus [28] = experiment: Biodistribution of I-125 labeled compound in rat brain, 2 min after intravenous injection. value expressed in average% dose per organ; value may range from 0.85 to 1.01; type: ADME, organism-based; details: in vivo
# Rattus norvegicus [29] = experiment: Biodistribution of I-125 labeled compound in rat heart, 1 hr after intravenous injection. value expressed in average % dose per organ; value may range from 2.29 to 2.35; type: ADME, organism-based; details: in vivo
# Rattus norvegicus [30] = experiment: Biodistribution of I-125 labeled compound in rat […] ratio, 1 hr after intravenous injection. value expressed in % dose per gram ratio; type: ADME, organism-based; details: in vivo
# Rattus norvegicus [31] = experiment: Biodistribution of I-125 labeled compound in rat lungs, 1 hr after intravenous injection. value expressed in average % dose per organ; value may range from 15.1 to 17.1; type: ADME, organism-based, Lung; details: in vivo
# Rattus norvegicus [32] = experiment: Biodistribution of I-125 labeled compound in rat lungs, 2 min after intravenous injection. value expressed in average % dose per organ; value may range from 31.6 to 34.0; type: ADME, organism-based, Lung; details: in vivo
# Rattus norvegicus [33] = experiment: Biodistribution of I-125 labeled compound in rat muscle, 1 hr after intravenous injection. value expressed in average % dose per organ; value may range from 11.0 to 15. 8; type: ADME, organism-based, Muscle tissue; details: in vivo
# Rattus norvegicus [34] = experiment: Biodistribution of I-125 labeled compound in rat muscle, 2 min after intravenous injection. value expressed in average % dose per organ; value may range from 5.95 to 6.51; type: ADME, organism-based, Muscle tissue; details: in vivo
structure (smiles),measurement,setting,value
CCCc1cc(I)cc(CNCCCN(C)C)c1O,Average dose per organ,Rattus norvegicus [1],16.1%
same,Average dose per organ,Rattus norvegicus [2],1.15%
same,Ratio,Rattus norvegicus [3],4.49%
same,Average dose per organ,Rattus norvegicus [4],2.67%
same,Average dose per organ,Rattus norvegicus [5],1.79%
same,Average dose per organ,Rattus norvegicus [6],1.71%
same,Average dose per organ,Rattus norvegicus [7],4.09%
same,Average dose per organ,Rattus norvegicus [8],8.01%
same,Average dose per organ,Rattus norvegicus [9],9.54%
same,Average dose per organ,Rattus norvegicus [10],0.17%
same,Average dose per organ,Rattus norvegicus [11],1.49%
same,Distribution coefficient,Rattus norvegicus [12],44.8
same,Distribution coefficient,Rattus norvegicus [13],176
same,Average dose per organ,Rattus norvegicus [14],0.21%
same,fraction unbound,[15],0.159
same,Average dose per organ,Rattus norvegicus [16],33%
same,Average dose per organ,Rattus norvegicus [17],14.6%
same,Average dose per organ,Rattus norvegicus [18],7.44%
same,Ratio,Rattus norvegicus [19],16.7%
CN(C)CCCNCc1cc(I)cc(C2CCCCC2)c1O,Average dose per organ,Rattus norvegicus [20],1.74%
same,Average dose per organ,Rattus norvegicus [21],5.3%
same,Ratio,Rattus norvegicus [3],1.91%
same,Average dose per organ,Rattus norvegicus [22],2.51%
same,Average dose per organ,Rattus norvegicus [23],12.4%
same,Average dose per organ,Rattus norvegicus [24],0.97%
same,Average dose per organ,Rattus norvegicus [25],13.8%
same,Average dose per organ,Rattus norvegicus [26],0.22%
same,Average dose per organ,Rattus norvegicus [27],0.16%
same,Average dose per organ,Rattus norvegicus [28],0.94%
same,Average dose per organ,Rattus norvegicus [29],2.33%
same,Distribution coefficient,Rattus norvegicus [12],260
same,Distribution coefficient,Rattus norvegicus [13],468
same,fraction unbound,[15],0.0517
same,Ratio,Rattus norvegicus [30],5.99%
same,Average dose per organ,Rattus norvegicus [31],16.3%
same,Average dose per organ,Rattus norvegicus [32],33%
same,Average dose per organ,Rattus norvegicus [33],13.4%
same,Average dose per organ,Rattus norvegicus [34],6.17%

# — ChEMBL document CHEMBL1122426, “Radioiodine-labeled N,N-dimethyl-N'-(2-hydroxy-3-alkyl-5-iodobenzyl)-1,3-propanediamines for brain perfusion imaging” (J Med Chem, 1983)
